The values that follow come from ChEMBL document CHEMBL4270570 (Eur J Med Chem, 2018).

The target in series [1] is Human immunodeficiency virus type 1 reverse transcriptase (Human immunodeficiency virus 1, UniProt Q72547). The experiment in a line: Inhibition of HIV1 reverse transcriptase RNaseH activity using 3'-fluorescein/5'-Dabcyl labeled HTS-1 substrate.
Another series deals with Gag-Pol polyprotein (Human immunodeficiency virus type 1 group M subtype B (isolate HXB2)(HIV-1), UniProt P04585). Description: Inhibition of HIV1 reverse transcriptase polymerase activity using 18 nucleotide DNA primer and 100 nucleotide DNA template after 30 mins. Set-up: species or system Human immunodeficiency virus 1. The gist of the method: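 Full-length RT at 20 nM with 40 nM template/primer (18-nt DNA primer on 100-nt DNA template) and 10 µM dNTPs in 50 mM Tris pH 7.8, 50 mM NaCl. Started with 6 mM MgCl2, with 1% DMSO and increasing compound concentrations. Primer extension ran 30 min at 37 °C and was stopped with 100 mM EDTA.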

Series [2] concerns the target Human immunodeficiency virus type 1 integrase (Human immunodeficiency virus 1, UniProt Q7ZJM1). The experiment in a line: Inhibition of HIV integrase strand transfer activity using 5'-biotin/3'-Cy5-labeled DNA substrate preincubated for 5 mins followed by substrate addition measured after 30 mins by HTS assay.
In series [3] the test system is Human immunodeficiency virus 1. Description: Antiviral activity against HIV1 infected in CD4/CXCR4/CCR5 expressing human P4R5 MAGI cells preincubated with cells for 24 hrs followed by viral infection measured after 48 hrs by beta-galactosidase reporter gene assay. The series is classed as functional, organism-based. A general note: In a reporter assay the amount or activity of a reporter protein is the signal.

A short description of series [4]: Effective permeability of the compound at 10 uM after 5 hrs by PAMPA. The class given is ADME. An outline of the steps:
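Lipid-precoated PAMPA plates thawed 30 min at room temperature. Compounds diluted from 10 mM DMSO stock into DPBS to 10 µM final and placed in donor wells, with DPBS in acceptor wells. Incubated 5 h at 25 °C without agitation. Donor and acceptor concentrations measured by LC-MS/MS. Pe calculated from acceptor and equilibrium concentrations, filter area 0.3 cm² and well volumes.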
(In general: PAMPA measures passive passage across an artificial lipid membrane.)

The nature of series [5]: Cytotoxicity against human P4R5 MAGI cells. The series is classed as cell-based. The gist of the method: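 P4R5 cells express CD4, CXCR4, CCR5 and an HIV LTR-driven β-galactosidase reporter. They were seeded at 4×10^3 cells per well in DMEM/10% FBS with puromycin (1 µg/mL).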

Chain of Human immunodeficiency virus type 1 integrase (Q7ZJM1 whole entry): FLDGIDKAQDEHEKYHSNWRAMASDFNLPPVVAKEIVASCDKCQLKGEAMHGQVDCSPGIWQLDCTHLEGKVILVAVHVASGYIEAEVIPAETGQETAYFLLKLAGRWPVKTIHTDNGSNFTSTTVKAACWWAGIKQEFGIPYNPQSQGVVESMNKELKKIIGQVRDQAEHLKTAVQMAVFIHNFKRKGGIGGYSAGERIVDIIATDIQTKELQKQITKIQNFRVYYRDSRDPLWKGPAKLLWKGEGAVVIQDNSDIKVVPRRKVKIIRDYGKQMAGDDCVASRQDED

With `COc1ccc(-c2ccc(Sc3cc(=O)n(O)c(=O)[nH]3)cc2)cc1OC`, the IC50 (in general, the point on the concentration scale where inhibition reaches its midpoint) in series [1] was found to be 4 nM; against Gag-Pol polyprotein it was 10 µM; in series [2], 330 nM. Besides, in series [3], the half-maximal effective concentration (EC50) (as a rule, the concentration giving half of the maximal effect) is greater than 20 µM. The compound also yielded a Peff in series [4] of 0.9 ×10⁻⁶ cm/s. For the same compound, the half-maximal cytotoxic concentration (CC50) – broadly, the concentration at which the toxic effect on the cells reaches its halfway point – in series [5] is greater than 100 µM.
With `O=c1cc(Sc2cccc(-c3ccc(Cl)cc3)c2)[nH]c(=O)n1O`, the figures for the IC50 (in series [1]; at Gag-Pol polyprotein; in series [2]) were 5 nM, 7.8 µM and greater than 1000 nM, respectively. In addition, the concentration for a half-maximal effect (EC50) in series [3] was determined as 10 µM. In series [5], this compound returned a CC50 greater than 100 µM.
For the compound `COc1ccc(-c2ccc(Sc3cc(=O)n(O)c(=O)[nH]3)cc2)cc1F`, the figures for the IC50 (in series [1]; against Gag-Pol polyprotein; in series [2]) were 4 nM, 6.8 µM and greater than 140 nM, respectively. The half-maximal effective concentration (EC50) in series [3] was determined as 8 µM. The compound further came in with a CC50 in series [5] greater than 100 µM.
Turning to `O=c1cc(Sc2ccc([N+](=O)[O-])cc2)[nH]c(=O)n1O`, the concentration for half-maximal inhibition (IC50) in series [1] is 12 nM; against Gag-Pol polyprotein it was greater than 10 µM; in series [2], 3400 nM. The EC50 in series [3] is greater than 20 µM. Besides, the Peff in series [4] is 0.032 ×10⁻⁶ cm/s. In addition, the CC50 in series [5] is greater than 100 µM.
On to `O=c1cc(Sc2cccc(-c3cccc(C(F)(F)F)c3)c2)[nH]c(=O)n1O`, for which the IC50 was 7 nM in series [1], 7.7 µM against Gag-Pol polyprotein and greater than 1000 nM in series [2]. In addition, a half-maximal effect in series [3] (EC50) was put at 8.3 µM. In series [5], this compound registered a half-maximal cytotoxic concentration (CC50) greater than 100 µM.
For `O=c1cc(Sc2ccccc2-c2ccc(F)cc2)[nH]c(=O)n1O`, the figures for the IC50 (in series [1]; on Gag-Pol polyprotein; in series [2]) were 12 nM, greater than 10 µM and greater than 100000 nM, respectively. In series [3], this compound yielded an EC50 of 11 µM. The compound also gave a CC50 in series [5] greater than 100 µM.
The matching figures for `O=c1cc(Sc2cccc(-c3cccc(F)c3)c2)[nH]c(=O)n1O`: 6 nM, 9.6 µM, 240 nM, 6.5 µM and greater than 100 µM.
For `O=c1cc(Sc2cccc(-c3ccc(F)c(Cl)c3)c2)[nH]c(=O)n1O`, the values for the concentration for half-maximal inhibition (IC50) (in series [1]; on Gag-Pol polyprotein; in series [2]) were 5 nM, 5.6 µM and greater than 1000 nM, respectively. Further, the 50% effective concentration (EC50) in series [3] was determined as 11 µM. This compound also showed a CC50 in series [5] greater than 100 µM.
`O=c1cc(Sc2ccc(Cl)cc2)[nH]c(=O)n1O`: the half-maximal inhibitory concentration (IC50) in series [1] was 12 nM; against Gag-Pol polyprotein, greater than 10 µM; in series [2], 640 nM. In series [3], the EC50 is greater than 20 µM. For the same compound, the Peff in series [4] worked out at 0.35 ×10⁻⁶ cm/s. Moreover, the CC50 in series [5] was greater than 100 µM.
As for `O=c1cc(Sc2cccc(-c3ccc(C(F)(F)F)cc3)c2)[nH]c(=O)n1O`, the IC50 in series [1] was 7 nM; against Gag-Pol polyprotein, 10 µM; in series [2], greater than 140 nM. This compound also gave a concentration giving a half-maximal response (EC50) in series [3] of 11 µM. Besides, the CC50 in series [5] was greater than 100 µM.
With `Cc1ccc(Sc2cc(=O)n(O)c(=O)[nH]2)cc1`, the half-inhibitory concentration (IC50) is 33 nM in series [1], greater than 10 µM against Gag-Pol polyprotein and 2800 nM in series [2]. The EC50 in series [3] was greater than 20 µM. In addition, the Peff in series [4] amounted to 0.92 ×10⁻⁶ cm/s. In series [5], this compound returned a CC50 greater than 100 µM.
With `O=c1cc(Sc2ccccc2-c2ccc(C(F)(F)F)cc2)[nH]c(=O)n1O`, the IC50 in series [1] was 13 nM; on Gag-Pol polyprotein, greater than 10 µM; in series [2], greater than 100000 nM. Moreover, it took 7 µM to reach a half-maximal effect in series [3] (EC50). The compound further gave a CC50 in series [5] greater than 100 µM.
In the case of `O=c1cc(Sc2ccc(-c3ccc(O)cc3)cc2)[nH]c(=O)n1O`, the half-maximal inhibitory concentration (IC50) in series [1] is 4 nM; against Gag-Pol polyprotein it was greater than 10 µM; in series [2], 170 nM. Further, the EC50 in series [3] is greater than 20 µM. The compound also yielded a Peff in series [4] of 0.039 ×10⁻⁶ cm/s. Besides, the CC50 in series [5] is greater than 100 µM.
With `O=c1cc(Sc2cccc(-c3ccc(F)cc3)c2)[nH]c(=O)n1O`, the 50% inhibitory concentration (IC50) in series [1] was 5 nM; against Gag-Pol polyprotein it was 9.9 µM; in series [2], greater than 140 nM. In addition, a half-maximal effect in series [3] (EC50) was put at 5 µM. This compound gave a CC50 in series [5] greater than 100 µM.
